pIC50: −log10 of the molar value.
Columns and labels:
[1] = system: Trypanosoma brucei rhodesiense; assay: Growth inhibition of Trypanosoma brucei rhodesiense trypomastigotes after 72 hrs by Alamar blue assay; assay type: functional, organism-based
Leishmania donovani [2] = assay: Growth inhibition of Leishmania donovani promastigotes after 72 hrs by Alamar blue assay; assay type: functional, organism-based
In short: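 Parasites exposed to drug for 72 h; growth read as optical density at 600 nm against drug-free control cultures. Six drug concentrations per run, 2–5 independent runs; mean inhibition plotted against concentration, IC50 and IC90 by linear regression, reported in micromolar with standard errors of the means.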

Trypanosoma cruzi [3] = assay: Growth inhibition of Trypanosoma cruzi epimastigotes after 72 hrs by Alamar blue assay; assay type: functional, organism-based
[4] = Growth inhibition of human U937 cells at 3 mM; assay type: cell-based, U-937
Leishmania infantum = assay: Antiparasitic activity against Leishmania infantum promastigotes assessed as parasite killing at 1.4 to 382.9 uM; assay type: functional
Trypanosoma cruzi [5] = assay: Inhibition of ATPase in Trypanosoma cruzi at 1 uM in presence of calcium; design: scale not given: the % may be the effect or the level left
In short: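 T. cruzi membranes were isolated by a protocol adapted from Leishmania. It was started with 2 mM ATP, and released inorganic phosphate was measured colorimetrically.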

Leishmania major [6] = assay: Antiparasitic activity against Leishmania major promastigotes assessed as parasite killing at 750 nM; assay type: functional
Leishmania major [7] = assay: Antiparasitic activity against Leishmania major amastigotes in macrophage assessed as parasite killing at 3 to 30 uM; assay type: functional
Leishmania donovani [8] = assay: Antiparasitic activity against Leishmania donovani in hamster assessed as reduction of liver parasite burden at 25 mg/kg, po; assay type: functional; design: scale not given: the % may be the effect or the level left
Leishmania donovani [9] = assay: Antiparasitic activity against Leishmania donovani in hamster assessed as reduction of spleen parasite burden at 25 mg/kg, po; assay type: functional; design: scale not given: the % may be the effect or the level left
Leishmania donovani [10] = assay: Antiparasitic activity against Leishmania donovani in hamster assessed as reduction of liver parasite burden at 50 mg/kg, po; assay type: functional; design: scale not given: the % may be the effect or the level left
Leishmania donovani [11] = assay: Antiparasitic activity against Leishmania donovani in hamster assessed as reduction of spleen parasite burden at 50 mg/kg, po; assay type: functional; design: scale not given: the % may be the effect or the level left

**Q.** With `C[C@@H]1[C@H](O)[C@@H](C)/C=C/C=C/C=C/C=C/C=C/C=C/C=C/[C@H](O[C@@H]2O[C@H](C)[C@@H](O)[C@H](N)[C@@H]2O)C[C@@H]2O[C@](O)(C[C@@H](O)C[C@@H](O)[C@H](O)CC[C@@H](O)C[C@@H](O)CC(=O)O[C@H]1C)C[C@H](O)[C@H]2C(=O)O` [AMPHOTERICIN B] as the compound, how does the pIC50 [1] read?
**A.** The pIC50 was 5.55.

**Q.** And the IC90 [1]?
**A.** Its IC90 is 11.9 µM.

**Q.** What about the pIC50 (Leishmania donovani [2]) of the same compound?
**A.** Its pIC50 is 5.55.

**Q.** What about the pIC50 (Trypanosoma cruzi [3]) of the same compound?
**A.** Its pIC50 is 5.19.

**Q.** What about the IC90 (Trypanosoma cruzi [3]) of the same compound?
**A.** Its IC90 is 19.6 µM.

**Q.** With `C[C@H]1[C@H](N2CCS(=O)(=O)CC2)O[C@@H]2O[C@@]3(C)CC[C@H]4[C@H](C)CC[C@@H]1[C@@]24OO3` [ARTEMIFONE] as the compound, how does the pIC50 [1] read?
**A.** The pIC50 was 4.65.

**Q.** And the IC90 [1]?
**A.** Its IC90 is 44.8 µM.

**Q.** And the pIC50 (Leishmania donovani [2])?
**A.** The pIC50 was 4.89.

**Q.** What about the pIC50 (Trypanosoma cruzi [3]) of the same compound?
**A.** The pIC50 was 4.63.

**Q.** What about the IC90 (Trypanosoma cruzi [3]) of the same compound?
**A.** Its IC90 is 50.5 µM.

**Q.** Which inhibition at 3000 µM [4] does the source give for `C[C@@H]1CC[C@H]2[C@@H](C)C(=O)O[C@@H]3O[C@@]4(C)CC[C@@H]1[C@]32OO4` [ARTEMISININ] here?
**A.** The inhibition at 3000 µM was less than 5%.

**Q.** And the Activity (Leishmania infantum)?
**A.** Its Activity is 50%.

**Q.** And the Activity (Trypanosoma cruzi [5])?
**A.** Its Activity is 24.9%.

**Q.** And the Activity (Leishmania major [6])?
**A.** Its Activity is 50%.

**Q.** What about the pIC50 [1] of the same compound?
**A.** Its pIC50 is 4.69.

**Q.** What about the IC90 [1] of the same compound?
**A.** Its IC90 is 49.1 µM.

**Q.** What about the pIC50 (Leishmania donovani [2]) of the same compound?
**A.** The pIC50 was 4.51.

**Q.** What about the Activity (Leishmania major [7]) of the same compound?
**A.** The Activity was 50%.

**Q.** What about the pIC50 (Trypanosoma cruzi [3]) of the same compound?
**A.** The pIC50 was 4.87.

**Q.** What about the IC90 (Trypanosoma cruzi [3]) of the same compound?
**A.** The IC90 was 46.5 µM.

**Q.** With `C[C@H]1[C@@H](O)O[C@@H]2O[C@@]3(C)CC[C@H]4[C@H](C)CC[C@@H]1[C@@]24OO3` [ARTENIMOL] as the compound, how does the Activity (Leishmania donovani [8]) read?
**A.** Its Activity is 75%.

**Q.** And the Activity (Leishmania donovani [9])?
**A.** The Activity was 75%.

**Q.** What about the Activity (Leishmania donovani [10]) of the same compound?
**A.** Its Activity is 75%.

**Q.** And the pIC50 [1]?
**A.** The pIC50 was 4.61.

**Q.** And the IC90 [1]?
**A.** Its IC90 is 49.6 µM.

**Q.** What about the Activity (Leishmania donovani [11]) of the same compound?
**A.** Its Activity is 75%.

**Q.** What about the pIC50 (Trypanosoma cruzi [3]) of the same compound?
**A.** The pIC50 was 4.89.

**Q.** And the IC90 (Trypanosoma cruzi [3])?
**A.** The IC90 was 49.2 µM.

**Q.** With `COc1ccc2[nH]c([S+]([O-])Cc3ncc(C)c(OC)c3C)nc2c1` (centres undefined) [OMEPRAZOLE] as the compound, how does the pIC50 [1] read?
**A.** The pIC50 was 3.75.

**Q.** What about the IC90 [1] of the same compound?
**A.** The IC90 was 509 µM.

**Q.** What about the pIC50 (Leishmania donovani [2]) of the same compound?
**A.** The pIC50 was 3.47.

**Q.** What about the pIC50 (Trypanosoma cruzi [3]) of the same compound?
**A.** Its pIC50 is 3.75.

**Q.** And the IC90 (Trypanosoma cruzi [3])?
**A.** Its IC90 is 526 µM.

**Q.** With `C[C@@H]1O[C@@H](O[C@H]2C[C@@H](O)[C@]3(CO)[C@H]4[C@H](O)C[C@]5(C)[C@@H](C6=CC(=O)OC6)CC[C@]5(O)[C@@H]4CC[C@]3(O)C2)[C@H](O)[C@H](O)[C@H]1O` [OUABAIN] as the compound, how does the pIC50 [1] read?
**A.** Its pIC50 is less than 3.35.

**Q.** And the IC90 [1]?
**A.** The IC90 was 1180 µM.

**Q.** What about the pIC50 (Leishmania donovani [2]) of the same compound?
**A.** Its pIC50 is less than 3.35.

**Q.** What about the pIC50 (Trypanosoma cruzi [3]) of the same compound?
**A.** The pIC50 was less than 3.35.

**Q.** And the IC90 (Trypanosoma cruzi [3])?
**A.** Its IC90 is 953 µM.

**Q.** With `N=C(N)c1ccc(OCCCCCOc2ccc(C(=N)N)cc2)cc1` [PENTAMIDINE] as the compound, how does the pIC50 [1] read?
**A.** The pIC50 was 5.92.

**Q.** What about the IC90 [1] of the same compound?
**A.** The IC90 was 3.7 µM.

**Q.** What about the pIC50 (Leishmania donovani [2]) of the same compound?
**A.** Its pIC50 is 6.00.

**Q.** What about the pIC50 (Trypanosoma cruzi [3]) of the same compound?
**A.** Its pIC50 is 5.96.

**Q.** And the IC90 (Trypanosoma cruzi [3])?
**A.** The IC90 was 4.4 µM.

**Q.** Which Activity (Trypanosoma cruzi [5]) does the source give for `C/C=C(/C)C(=O)O[C@H]1C(C)=C2[C@H]([C@@H]1OC(=O)CCCCCCC)[C@@](C)(OC(C)=O)C[C@H](OC(=O)CCC)[C@@]1(O)[C@H]2OC(=O)[C@@]1(C)O` [THAPSIGARGIN] here?
**A.** Its Activity is 25.8%.

**Q.** And the pIC50 [1]?
**A.** Its pIC50 is 4.52.

**Q.** What about the IC90 [1] of the same compound?
**A.** The IC90 was 71.9 µM.

**Q.** What about the pIC50 (Leishmania donovani [2]) of the same compound?
**A.** The pIC50 was 4.55.

**Q.** What about the pIC50 (Trypanosoma cruzi [3]) of the same compound?
**A.** Its pIC50 is 4.47.

**Q.** And the IC90 (Trypanosoma cruzi [3])?
**A.** The IC90 was 78.1 µM.

— ChEMBL document CHEMBL1145491, “Artemisinins inhibit Trypanosoma cruzi and Trypanosoma brucei rhodesiense in vitro growth” (Antimicrob Agents Chemother, 2007)
